Compound activity from PubChem.
ADAM17 inh: inhibitors of human ADAM17; P78536; recombinant ADAM17, EDANS/DABCYL FRET peptide cleavage; inhibition, % at 6.95 µM; hit rate 0.83% among 370,000; AID 720648;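 active means inhibition above the mean of compounds lying between control limits plus 3 SD, set per campaign, cut at about 8.5% in these data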;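 further: 0% = DMSO-only wells as the low control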
Target sequence (P78536 215-824 limits assumed): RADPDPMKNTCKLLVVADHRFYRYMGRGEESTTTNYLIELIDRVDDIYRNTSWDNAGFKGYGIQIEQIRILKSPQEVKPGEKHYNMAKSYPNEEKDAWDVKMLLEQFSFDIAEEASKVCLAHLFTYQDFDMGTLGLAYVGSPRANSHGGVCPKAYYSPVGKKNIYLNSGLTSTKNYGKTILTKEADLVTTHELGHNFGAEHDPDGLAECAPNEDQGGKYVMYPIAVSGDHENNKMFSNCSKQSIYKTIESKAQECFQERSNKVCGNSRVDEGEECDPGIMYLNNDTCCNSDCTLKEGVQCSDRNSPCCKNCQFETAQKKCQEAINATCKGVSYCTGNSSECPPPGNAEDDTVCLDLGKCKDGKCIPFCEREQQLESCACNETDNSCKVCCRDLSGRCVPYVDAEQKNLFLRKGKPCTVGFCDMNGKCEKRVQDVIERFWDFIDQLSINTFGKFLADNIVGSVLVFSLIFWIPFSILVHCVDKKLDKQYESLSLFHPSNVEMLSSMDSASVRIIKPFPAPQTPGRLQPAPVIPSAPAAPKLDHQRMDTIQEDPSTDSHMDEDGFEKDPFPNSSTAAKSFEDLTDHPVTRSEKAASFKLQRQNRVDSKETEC
PLC-gamma1 inh: PLC-gamma1 (human) inhibition, primary screen; P19174; purified PLC-gamma1, fluorogenic substrate, fluorescence; inhibition, % at 12.2 µM; hit rate 0.84% among 370,000; AID 720700; in the data active means inhibition above about 9.5%
DDE Tn6 FP inh: disrupts Tn6 cyclic peptide binding to fibrin D-Dimer-E complex; hit rate 0.21% among 370,000; Fibrin DD(E) TRITC-Tn6 fluorescence polarization displacement; inhibition, % at 8.3 µM;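 active means inhibition above a per-campaign cutoff: mean of compounds within control limits plus 3 SD, cut at about 15% in these data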;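 further: 0% = median of all compound wells on the plate and 100% = blocking peptide control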
ADAM10 inh: ADAM10 inhibition, QFRET primary screen; O14672; recombinant ADAM10, EDANS/DABCYL FRET peptide cleavage, 3 h; inhibition, % at 7 µM; hit rate 0.62% among 370,000;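 active means inhibition above a per-campaign cutoff equal to the mean of compounds falling between control-based bounds plus 3 SD, cut at about 20% in these data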;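 further: 0% = DMSO wells while the 100% control is not disclosed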
PLC-beta3 inh: PLC-beta3 (human) inhibition, primary screen. Q01970. Purified PLC-beta3, fluorogenic substrate, fluorescence. inhibition, % at 12.2 µM. hit rate 0.18% among 370,000. AID 720704; in the data active means inhibition above about 11%;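 further: 0% = median of compound wells on plate and 100% = full blocker control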
DDE Tn7 FP inh: disrupts Tn7 cyclic peptide binding to fibrin D-Dimer-E complex. P02675. FP displacement of FITC-Tn7 peptide from fibrin DD(E); 0% = median of compound wells per plate. inhibition, % at 8.3 µM. hit rate 0.13% among 370,000;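 active means inhibition above the mean of compounds falling within the control limits plus 3 SD of them, cut at about 14% in these data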;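 further: 0% = plate median of compound wells and 100% = 10 µM Aha-Tn7 peptide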
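Assay system: Human clot-derived fibrin DD(E) complex | Buffer or medium: Tris/NaCl/CaCl2 buffer, pH 7.8 | Repeats: One replicate per compound | Benchmarks: Aha-Tn7 high control | Measure: % inhibition scaled between sample-field median and high-control FP | Schedule: 10 min plus 3 h, room temperature | Signal: Fluorescence polarization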
ADAM10 confirm: confirmation of inhibitors of human ADAM10 | shares compounds with ADAM10 inh | ADAM10 QFRET peptide cleavage, EDANS fluorescence | inhibition, % at 6.95 µM | hit rate 1% among 2,100 | AID 743208;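 active means inhibition above about 20% chosen separately for each screening run, limit read from the data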;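 further: 0% = DMSO wells and 100% = marimastat wells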
ADAM17 counter: counter-screen for ADAM10 exosite inhibitors: inhibitors of human ADAM17; shares compounds with ADAM10 inh; ADAM17 QFRET peptide cleavage, EDANS fluorescence; inhibition, % at 6.95 µM; hit rate 0.5% among 2,100; AID 743214;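 active means mean triplicate inhibition above the solvent-only control wells' mean plus 3 SD, cut at about 12% in these data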;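 further: 0% = DMSO wells and 100% = marimastat wells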
* = called active by the depositor. Sampled rows, rich in hits. Any-hit rate of the full collection: about 2.3%.

CC(=O)CC[C@@H]1CC[C@]2(CCCN(S(=O)(=O)C3CCCCC3)C2)O1 was read as ADAM17 inh -1, PLC-gamma1 inh -1, DDE Tn6 FP inh 4, ADAM10 inh -6, PLC-beta3 inh 2 and DDE Tn7 FP inh 1.
Screening COc1ccc(C(=O)OCC(=O)c2c[nH]c3ccccc23)cc1OC returned ADAM17 inh -7, PLC-gamma1 inh -10, DDE Tn6 FP inh 14, ADAM10 inh -6, PLC-beta3 inh -26 and DDE Tn7 FP inh 6.
`N#Cc1c(N)[nH]c2ccc(Sc3ccccc3)cc12` gave ADAM17 inh 1, PLC-gamma1 inh 2, DDE Tn6 FP inh -12, ADAM10 inh 25*, PLC-beta3 inh 3, DDE Tn7 FP inh -6, ADAM10 confirm 3 and ADAM17 counter 2.
For O=C(COCc1ccccc1)NC1CCCCN(Cc2ccc(Cl)cc2)C1=O (centres undefined) the results were ADAM17 inh -1, PLC-gamma1 inh 2, DDE Tn6 FP inh 3, ADAM10 inh -4, PLC-beta3 inh -2 and DDE Tn7 FP inh 0.
`COC(=O)[C@@]1(C(C)C)N=C(c2cc(OC)c(OC)c(OC)c2)[C@]2(O1)C(=O)N(Cc1cn(-c3ccccc3)nn1)c1cccc(Cl)c12` gave ADAM17 inh -5, PLC-gamma1 inh -2, DDE Tn6 FP inh -4, ADAM10 inh -3, PLC-beta3 inh 1 and DDE Tn7 FP inh 5.
Screening C[C@H]1CN([C@@H](C)CO)C(=O)c2cccc(NC(=O)Nc3ccc(C(F)(F)F)cc3)c2O[C@@H]1CN(C)S(=O)(=O)c1ccccc1 returned ADAM17 inh 21*, PLC-gamma1 inh 8, DDE Tn6 FP inh -5, ADAM10 inh 40*, PLC-beta3 inh 6, DDE Tn7 FP inh -9, ADAM10 confirm 3 and ADAM17 counter 2.
Screening O=C(C[n+]1ccn(-c2ccccc2)c1)c1ccc([N+](=O)[O-])cc1 returned ADAM17 inh -5, PLC-gamma1 inh 0, DDE Tn6 FP inh -3, ADAM10 inh 0, PLC-beta3 inh -6 and DDE Tn7 FP inh 0.
Screening COc1cc(NC(=O)NS(=O)(=O)c2ccc(C)cc2)cc(OC)c1 returned ADAM17 inh 0, PLC-gamma1 inh -2, DDE Tn6 FP inh -14, ADAM10 inh 3, PLC-beta3 inh -5 and DDE Tn7 FP inh -9.
Cc1ccc(NNC(=O)C(O)(c2cccc(C(F)(F)F)c2)c2cccc(C(F)(F)F)c2)cc1 was read as ADAM17 inh 7, PLC-gamma1 inh -8, DDE Tn6 FP inh -4, ADAM10 inh 26*, PLC-beta3 inh -40, DDE Tn7 FP inh -4, ADAM10 confirm 1 and ADAM17 counter 0.
`Cc1nn(-c2ccc(F)cc2)c2sc(C(=O)O)cc12` gave ADAM17 inh -2, PLC-gamma1 inh 0, DDE Tn6 FP inh 2, ADAM10 inh 1, PLC-beta3 inh 2 and DDE Tn7 FP inh -2.
For Cc1[nH]c(N=Nc2ccccc2)nc1N=Nc1ccccc1 the results were ADAM17 inh 5, PLC-gamma1 inh 4, DDE Tn6 FP inh -4, ADAM10 inh 21*, PLC-beta3 inh -2, DDE Tn7 FP inh -3, ADAM10 confirm 0 and ADAM17 counter 1.
Screening Cc1nn(-c2ccccc2)c(C)c1/C=N/NC(=O)c1cc(-c2cccc3ccccc23)n[nH]1 returned ADAM17 inh 8, PLC-gamma1 inh 3, DDE Tn6 FP inh 2, ADAM10 inh 24*, PLC-beta3 inh 3, DDE Tn7 FP inh -8, ADAM10 confirm 6 and ADAM17 counter 2.
`CC(C)CC1C(=O)N(Cc2cn(CC3CCCCC3)nn2)CCS(=O)(=O)N1Cc1ccc(-c2cccc(CO)c2)cc1` (centres undefined) gave ADAM17 inh 7, PLC-gamma1 inh 0, DDE Tn6 FP inh -3, ADAM10 inh 25*, PLC-beta3 inh 3, DDE Tn7 FP inh -1, ADAM10 confirm 3 and ADAM17 counter 2.
Screening O=C(NC(Cc1c[nH]c2ccccc12)C(=O)Nc1ccc(F)c([N+](=O)[O-])c1)c1cccs1 (centres undefined) returned ADAM17 inh 8, PLC-gamma1 inh 1, DDE Tn6 FP inh -9, ADAM10 inh 20*, PLC-beta3 inh 1, DDE Tn7 FP inh 6, ADAM10 confirm 4 and ADAM17 counter 2.
